Reference: ChEMBL document CHEMBL1124822, “(8 beta)-6-methylergoline amide derivatives as serotonin antagonists: N1-substituent effects on vascular 5HT2 receptor activity” (J Med Chem, 1990)

What follows are compounds tested against Serotonin 2 (5-HT2) receptor (Rattus norvegicus) (UniProt P30994+P08909+P14842) (assay: Antagonistic activity against (5-hydroxytryptamine 2 receptor) serotonin-induced contractions in the rat jugular vein).
Assay type: functional
Outline: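 Isolated jugular vein segments mounted on two L-shaped needles, one tied to a transducer, in organ baths with 10 mL modified Krebs bicarbonate solution; 1-2 h equilibration. Control cumulative serotonin contraction curves were recorded, then the antagonist was incubated 1 h and the curves repeated, one antagonist concentration per tissue. K_B = [B]/(dose ratio − 1), using serotonin ED50 ratios; reported as −log K_B.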

Sequence of Serotonin 2 (5-HT2) receptor (Rattus norvegicus) (P08909 whole entry, looked up): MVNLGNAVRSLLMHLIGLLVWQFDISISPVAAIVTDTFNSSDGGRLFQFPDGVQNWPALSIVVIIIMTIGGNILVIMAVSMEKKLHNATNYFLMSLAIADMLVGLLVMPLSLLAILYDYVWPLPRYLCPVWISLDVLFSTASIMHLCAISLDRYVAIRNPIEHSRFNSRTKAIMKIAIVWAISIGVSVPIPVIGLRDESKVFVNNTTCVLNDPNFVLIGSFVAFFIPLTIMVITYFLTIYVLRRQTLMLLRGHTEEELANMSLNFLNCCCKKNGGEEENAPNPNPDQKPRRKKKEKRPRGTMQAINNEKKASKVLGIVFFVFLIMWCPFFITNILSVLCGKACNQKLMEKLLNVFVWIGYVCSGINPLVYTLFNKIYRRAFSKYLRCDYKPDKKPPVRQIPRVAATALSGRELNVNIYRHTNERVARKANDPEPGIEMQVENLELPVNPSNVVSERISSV
Sequence of Serotonin 2 (5-HT2) receptor (Rattus norvegicus) (P14842 whole entry, looked up): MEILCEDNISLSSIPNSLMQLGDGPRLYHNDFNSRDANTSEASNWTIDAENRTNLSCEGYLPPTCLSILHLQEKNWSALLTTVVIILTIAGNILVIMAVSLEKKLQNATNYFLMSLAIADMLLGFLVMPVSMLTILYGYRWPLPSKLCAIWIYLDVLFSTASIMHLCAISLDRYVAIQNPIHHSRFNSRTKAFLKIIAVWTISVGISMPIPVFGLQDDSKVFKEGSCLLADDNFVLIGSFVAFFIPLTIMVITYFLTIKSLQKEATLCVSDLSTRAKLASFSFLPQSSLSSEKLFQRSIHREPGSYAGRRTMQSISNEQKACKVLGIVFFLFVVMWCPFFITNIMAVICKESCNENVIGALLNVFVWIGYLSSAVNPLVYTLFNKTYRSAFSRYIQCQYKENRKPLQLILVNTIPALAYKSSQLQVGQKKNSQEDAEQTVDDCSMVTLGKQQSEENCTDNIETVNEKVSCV
Sequence of Serotonin 2 (5-HT2) receptor (Rattus norvegicus) (P30994 whole entry, looked up): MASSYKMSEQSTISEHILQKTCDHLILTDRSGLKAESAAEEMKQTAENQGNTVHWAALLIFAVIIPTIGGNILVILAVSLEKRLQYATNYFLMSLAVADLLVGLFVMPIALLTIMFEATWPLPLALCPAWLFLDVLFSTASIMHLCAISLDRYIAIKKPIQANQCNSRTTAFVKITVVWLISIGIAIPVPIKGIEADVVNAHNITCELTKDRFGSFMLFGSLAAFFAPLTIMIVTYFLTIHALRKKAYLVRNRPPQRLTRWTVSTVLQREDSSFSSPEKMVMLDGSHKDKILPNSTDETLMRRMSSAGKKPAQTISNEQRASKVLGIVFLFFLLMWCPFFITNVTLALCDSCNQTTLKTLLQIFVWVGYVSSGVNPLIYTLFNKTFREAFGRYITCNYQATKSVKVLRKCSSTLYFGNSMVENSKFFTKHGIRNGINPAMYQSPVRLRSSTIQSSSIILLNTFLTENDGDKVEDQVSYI

Row | Compound | -Log KB
1 | CC(C)Cn1cc2c3c(cccc31)[C@H]1C[C@@H](C(=O)NC3CCCC3)CN(C)[C@@H]1C2 | < 7
2 | CC(C)n1cc2c3c(cccc31)[C@H]1C[C@@H](CC(=O)NC3CCCCC3)CN(C)[C@@H]1C2 | 8.88
3 | CN1C[C@H](C(=O)NC2CCCCC2)C[C@@H]2c3cccc4c3c(cn4Cc3ccccc3)C[C@H]21 | < 7
4 | COC1CCC(C(=O)N[C@@H]2C[C@@H]3c4cccc5c4c(cn5C(C)C)C[C@H]3N(C)C2)CC1 (stereo partly specified) | 9.64
5 | CN1C[C@H](C(=O)NC2CCCC2)C[C@@H]2c3cccc4c3c(cn4C)C[C@H]21 | 9.23
6 | CC(C)n1cc2c3c(cccc31)[C@H]1C[C@@H](C(=O)NC3CCCC3)CN(C)[C@@H]1C2 | 10.3
7 | CN1C[C@H](C(=O)NC2CCCCC2)C[C@@H]2c3cccc4[nH]cc(c34)C[C@H]21 | 9.24
8 | CN1C[C@H](c2nnnn2C2CCCCC2)C[C@@H]2c3cccc4[nH]cc(c34)C[C@H]21 | < 6.52
9 | COC1CCC(C(=O)N[C@@H]2C[C@@H]3c4cccc5c4c(cn5C)C[C@H]3N(C)C2)CC1 (stereo partly specified) | 8.71
10 | CN1C[C@H](C(=O)NC2CCCC2)C[C@@H]2c3cccc4[nH]cc(c34)C[C@H]21 | 8.87
11 | CCn1cc2c3c(cccc31)[C@H]1C[C@@H](C(=O)NC3CCCCC3)CN(C)[C@@H]1C2 | 9.25
12 | CN1C[C@H](CC(=O)NC2CCCCC2)C[C@@H]2c3cccc4c3c(cn4C)C[C@H]21 | 8.97
13 | CCC(CC)n1cc2c3c(cccc31)[C@H]1C[C@@H](C(=O)NC3CCCC3)CN(C)[C@@H]1C2 | 7.3
14 | CCn1cc2c3c(cccc31)[C@H]1C[C@@H](NC(=O)C3CCC(OC)CC3)CN(C)[C@@H]1C2 (stereo partly specified) | 9.43
15 | CC(C)n1cc2c3c(cccc31)[C@H]1C[C@@H](c3nnnn3C3CCCCC3)CN(C)[C@@H]1C2 | < 8
16 | CCCCCCCCn1cc2c3c(cccc31)[C@H]1C[C@@H](C(=O)NC3CCCCC3)CN(C)[C@@H]1C2 | < 7

Row | Compound | -Log KB
17 | CN1C[C@H](C(N)=O)C[C@@H]2c3cccc4[nH]cc(c34)C[C@H]21 | 7
18 | CCn1cc2c3c(cccc31)[C@H]1C[C@@H](C(N)=O)CN(C)[C@@H]1C2 | 8.44
19 | CN1C[C@H](C(=O)NC2CCCCC2)C[C@@H]2c3cccc4c3c(cn4C3CCCC3)C[C@H]21 | < 7
20 | CC(C)n1cc2c3c(cccc31)[C@H]1C[C@@H](C(=O)NC3CCCCC3)CN(C)[C@@H]1C2 | 9.67
21 | CCn1cc2c3c(cccc31)[C@H]1C[C@@H](C(=O)NC3CCCC3)CN(C)[C@@H]1C2 | 9.8
22 | CC(C)n1cc2c3c(cccc31)[C@H]1C[C@@H](C(N)=O)CN(C)[C@@H]1C2 | 8.7
23 | CCC(CC)n1cc2c3c(cccc31)[C@H]1C[C@@H](C(=O)NC3CCCCC3)CN(C)[C@@H]1C2 | 7.8
24 | CN1C[C@H](C(N)=O)C[C@@H]2c3cccc4c3c(cn4C)C[C@H]21 | 7.81
25 | CN1C[C@H](C(=O)NC2CCCCC2)C[C@@H]2c3cccc4c3c(cn4C)C[C@H]21 | 9.7
26 | CN1C[C@H](c2nnnn2C2CCCCC2)C[C@@H]2c3cccc4c3c(cn4C)C[C@H]21 | < 7
27 | CC(C)Cn1cc2c3c(cccc31)[C@H]1C[C@@H](C(=O)NC3CCCCC3)CN(C)[C@@H]1C2 | < 7
28 | CN1C[C@H](CC(=O)NC2CCCCC2)C[C@@H]2c3cccc4[nH]cc(c34)C[C@H]21 | 8.05
29 | CCCCn1cc2c3c(cccc31)[C@H]1C[C@@H](C(=O)NC3CCCCC3)CN(C)[C@@H]1C2 | 7.5
30 | CCCn1cc2c3c(cccc31)[C@H]1C[C@@H](C(=O)NC3CCCCC3)CN(C)[C@@H]1C2 | 8
31 | C=CCn1cc2c3c(cccc31)[C@H]1C[C@@H](C(=O)NC3CCCCC3)CN(C)[C@@H]1C2 | 8.15
